Measurements: publication PMC5292677 (Leukemia, 2016)
“Also recorded” adds a separate entry of the source.

Tests used:
[1] = system: patients with myelofibrosis; experiment: Splenic response by palpation; format: in vivo, human
Summary of the method: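 Spleen size was measured by palpation and response scored by IWG-MRT criteria. Assessments fell on Day 1 of Cycles 2, 3 and 4, then every 3 cycles, during daily oral dosing in continuous 28-day cycles. Analysis covered patients who completed ≥1 cycle and had baseline splenomegaly ≥5 cm.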

[2] = system: JAK2^V617F-driven mouse model; conditions: cited from earlier work
Plasma pharmacokinetics = format: in vivo, human
Summary of the method: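 Plasma was sampled on Days 1, 8 and 29: predose and ~0.5, 1, 2, 3, 4, 6 and 8 h after oral dosing, plus 24 h on Days 1 and 29. Test compound was measured by LC-MS/MS (LLOQ 1 ng/ml). For BID regimens, AUC0–24 was taken as twice AUC0–12. Analysis covered patients with ≥1 evaluable profile.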

[3] = 36 evaluable patients, all cohorts

For `C[C@H](Nc1cc(-c2cnn(C)c2)cc(Nc2cnccn2)n1)c1ccc(F)cc1` [NS-018], the “Median (range) cycles to splenic reduction ⩾50%” value ([1]; 100 mg BID) was 7.5 (3–12) cycles, the “Median (range) cycles to splenic reduction ⩾50%” value ([1]; 200 mg BID) was 1 cycles and the “Median (range) cycles to splenic reduction ⩾50%” value ([1]; 200 mg QD) was 3 cycles. For the same molecule, the “Median (range) cycles to splenic reduction ⩾50%” value ([1]; 250 mg BID) was 3 cycles, the “Median (range) cycles to splenic reduction ⩾50%” value ([1]; 300 mg BID) was 1 cycles and the “Median (range) cycles to splenic reduction ⩾50%” value ([1]; 300 mg QD) was 2 (1–8) cycles. For the same molecule, the “Median (range) cycles to splenic reduction ⩾50%” value ([1]; 400 mg BID) was 1.5 (1–2) cycles, the “Median (range) cycles to splenic reduction ⩾50%” value ([1]; 400 mg QD) was 1 cycles and the “Patients achieving ⩾50% reduction in palpable spleen size” value [1, 3] was 56%. For the same molecule, the “Patients with splenic reduction of 100%” value [1, 3] was 31%, the “Patients with 100% splenic reduction” value ([1]; JAK2^V617F-negative responders) was 3 patients and the “Median duration of splenic response (range)” value ([1]; all cohorts) was 5.5 (1–24) cycles. For the same molecule, the “Median (range) cycles to splenic reduction ⩾50%” value ([1]; all dose cohorts) was 1 (1–12) cycles, the “Patients achieving ⩾50% reduction in spleen size” value ([1]; baseline spleen >10 cm) was 15 patients and the “Patients attaining 100% reduction in spleen size” value ([1]; baseline spleen ⩽10 cm) was 5 patients. The “Patients achieving ⩾50% reduction in palpable spleen size” value ([1]; evaluable patients with prior JAK2 inhibitor treatment) was 47%, the “Patients achieving ⩾50% reduction in palpable spleen size” value ([1]; evaluable patients with the JAK2^V617F mutation) was 50% and the “Median (range) cycles to splenic reduction ⩾50%” value ([1]; prior JAK2 inhibitor treatment) was 2 (1–12) cycles. For the same molecule, the “Patients with 100% splenic reduction” value ([1]; responders with the JAK2^V617F mutation) was 8 patients, the Splenomegaly ([2]; JAK2^V617F-driven mouse model) was “reduced splenomegaly” and the “Leukocytosis, BMF and survival” value ([2]; murine model) was “Improvements”. For the same molecule, the “Peripheral blood erythrocyte or platelet counts” value ([2]; murine model) was “without reducing”, the “Time to maximum plasma concentration (Cmax)” value (Plasma pharmacokinetics; Day 8, postdosing, all dose cohorts, oral) was 1 to 2 h and the “Dose proportionality of systemic exposure” value (Plasma pharmacokinetics; based on Cmax on Day 8) was “approximately dose proportional”. For the same molecule, the “Drug accumulation with multiple dosing” value (Plasma pharmacokinetics; exposure Days 8 vs 29) was “did not accumulate; also recorded: no evidence of drug accumulation” and the half-life (Plasma pharmacokinetics; human, plasma, po) was 2 to 5 h.
